Read-outs that look alike come from different tables or passages of the source.

For orientation: EC50 means the midpoint of the concentration-response curve. For orientation: IC50 means the concentration at which inhibition is half-maximal.

Experiment [1] concerns the target T1, EBI2 (Homo sapiens, UniProt P32249). Briefly: GTPγ35S binding functional assay. It counts as biochemical.
The target of experiment [2] is T1, EBI2. Briefly: Radioligand binding to membranes from EBI2 expressing CHO cells.
Experiment [3] deals with T1, EBI2. Briefly: Calcium mobilization. It counts as cell-based. In general terms: Calcium assays in cells follow changes in intracellular calcium, usually with a dye or a luminescent sensor.
Experiment [4] concerns Membranes from parental cells lacking EBI2 receptor. Kind of experiment: Radioligand binding to membranes from parental cells lacking EBI2. The settings on record: data not shown.
The subject of a further experiment is RS11846 cells. Briefly: Transwell migration of RS11846 cells. It counts as cell-based. As to conditions: transwell assay.
The target of experiment [5] is T1, EBI2. It counts as cell-based.
Another experiment deals with 31 different GPCRs. Briefly: Panel of GPCR assays. It counts as cell-based.
The subject of experiment [6] is 8 different nuclear hormone receptors including LXR. Kind of experiment: Panel of reporter gene assays against nuclear hormone receptors. It counts as cell-based. As to conditions: 8 nuclear hormone receptors including LXR. (Reporter assays use an easily measured gene product as a stand-in for the process of interest.)
The subject of experiment [7] is Parental cells lacking the EBI2 receptor. Kind of experiment: Calcium mobilization in parental cell line lacking EBI2. The settings on record: parental cell line without EBI2. It counts as cell-based.
Experiment [8] deals with EBV-infected human B cell line. Briefly: Transwell migration of EBV-infected B cells. It counts as cell-based. As to conditions: transwell assay; bell shaped activity curve. A digest of the protocol:
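Transwell chemotaxis of an EBV-infected human B cell line toward oxysterol test compounds in the lower chamber. Samples run in duplicate.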

The test system of experiment [9] is EBI2 expressing cell line (M12). Kind of experiment: Migration bioassay with EBI2 expressing reporter cell line. It counts as cell-based. As to conditions: attraction of EBI2 expressing cell line (Fig. S8c). The method, boiled down:
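Chemoattraction bioassay: M12 reporter cells, with or without EBI2, exposed to the oxysterol ligand; read-out is migration of cells toward it. The same assay was also run on spleen and lymph node tissue extracts from wild-type and Ch25h-deficient mice.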

The subject of experiment [10] is bone marrow-derived dendritic cells. Kind of experiment: Transwell migration of bone marrow-derived dendritic cells. It counts as cell-based, mice. The settings on record: transwell assay. A digest of the protocol:
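Dendritic cells derived from the bone marrow of wild-type and Ebi2(−/−) mice, tested side by side for transwell migration toward oxysterol test compounds. Samples run in quadruplicate.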

Where [11] appears, read: read-out: GTPγ^35S Binding EC50, n = 3-4, ± standard deviation.
Where [12] appears, read: read-out: [^3H]-7α, 25-OHC Binding IC50, displacement of 10 nM 3H-7α, 25-OHC from membranes of EBI2 expressing CHO cells, n = 3-4, ± standard deviation.
Setting [13] is: read-out: Ca^2+ Fluorescence EC50, FLIPR, CHO cells stably expressing EBI2, n = 3-4, ± standard deviation.

T1 sequence (P32249 whole entry): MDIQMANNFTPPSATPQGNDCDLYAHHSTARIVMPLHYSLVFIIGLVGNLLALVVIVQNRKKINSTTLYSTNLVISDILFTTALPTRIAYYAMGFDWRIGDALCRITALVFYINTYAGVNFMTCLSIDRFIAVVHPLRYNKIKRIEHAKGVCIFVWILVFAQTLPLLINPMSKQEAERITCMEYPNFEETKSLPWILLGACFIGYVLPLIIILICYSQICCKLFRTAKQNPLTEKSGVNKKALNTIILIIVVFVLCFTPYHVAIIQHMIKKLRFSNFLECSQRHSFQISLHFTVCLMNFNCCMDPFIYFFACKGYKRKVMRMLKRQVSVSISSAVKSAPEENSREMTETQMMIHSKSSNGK

Regarding `C[C@@H](CO)CCC[C@@H](C)[C@H]1CC[C@H]2[C@@H]3[C@@H](O)C=C4C[C@@H](O)CC[C@]4(C)[C@H]3CC[C@]12C` [7β, 27-OHC], the values for the concentration for a half-maximal effect (EC50) on EBI2 [1] (setting [11]) and on EBI2 [3] (setting [13]) were 125 ± 66 nM and 310 ± 261 nM, respectively. The concentration for half-maximal inhibition (IC50) on EBI2 [2] (setting [12]) is above 10000 nM.
As for `CC(C)CCC[C@@H](C)[C@H]1CC[C@H]2[C@@H]3CC=C4C[C@@H](O)CC[C@]4(C)[C@H]3CC[C@]12C` [cholesterol], the EC50 at EBI2 [1] and on EBI2 [3] was above 10000 nM each time. Besides, the IC50 on EBI2 [2] was above 10000 nM.
With `[3H]C1(O)C=C2CC(O)CCC2(C)C2CCC3(C)C(C(C)CCCC(C)(C)O)CCC3C21` (stereo not drawn) [[^3H]-7α, 25-OHC], the “binding of radioligand to membranes from parental cells” value in experiment [4] is “did not bind”.
Consider pertussis toxin, for which the “effect on oxysterol-mediated attraction of RS11846 cells” value in the experiment on RS11846 cells (presence of pertussis toxin) was “could be blocked”.
On to `C[C@H](CCCC(C)(C)O)[C@H]1CC[C@H]2[C@@H]3[C@@H](O)C=C4C[C@@H](O)CC[C@]4(C)[C@H]3CC[C@]12C` [7β, 25-OHC, cholest-5-ene-3β, 7β, 25-triol], for which, on EBI2 [5], the concentration for a half-maximal effect (EC50) was around 50 nM.
`CO[C@H]1C=C2C[C@@H](O)CC[C@]2(C)[C@H]2CC[C@]3(C)[C@@H]([C@H](C)CCCC(C)C)CC[C@H]3[C@H]12` [7-methoxy derivate of 7β-OHC]: at EBI2 [5] (initial test of candidates (Fig. S3)), the “activation of EBI2” value is “did not activate EBI2”.
For the molecule `C[C@H](CCCC(C)(C)O)[C@H]1CC[C@H]2[C@@H]3CC=C4C[C@@H](O)CC[C@]4(C)[C@H]3CC[C@]12C` [25-OHC], the figures for the concentration for a half-maximal effect (EC50) on EBI2 [1] (setting [11]) and at EBI2 [3] (setting [13]) were 727 ± 232 nM and 3030 ± 2640 nM, respectively. At EBI2 [2] (setting [12]), the IC50 is above 10000 nM.
Consider `C[C@@H](CO)CCC[C@@H](C)[C@H]1CC[C@H]2[C@@H]3[C@H](O)C=C4C[C@@H](O)CC[C@]4(C)[C@H]3CC[C@]12C` [7α, 27-OHC], for which the “interaction with other GPCRs” value in the experiment with 31 different GPCRs is recorded as “In none of these assays did we see a significant interaction”. The “interaction with nuclear hormone receptors” value in experiment [6] is given as “In none of these assays did we see a significant interaction”. For the same molecule, the EC50 at EBI2 [1] (setting [11]) was determined as 5 ± 2 nM; at EBI2 [3] (setting [13]), 5 ± 4 nM. Moreover, the half-maximal inhibitory concentration (IC50) at EBI2 [2] (setting [12]) was 362 ± 32 nM.
For `C[C@H](CCCC(C)(C)O)[C@H]1CC[C@H]2[C@@H]3[C@H](O)C=C4C[C@@H](O)CC[C@]4(C)[C@H]3CC[C@]12C` [7α, 25-OHC, 5-cholesten-3β, 7α, 25-triol], in the experiment on 31 different GPCRs, the “interaction with other GPCRs” value was “In none of these assays did we see a significant interaction”. The “interaction with nuclear hormone receptors” value in experiment [6] is reported as “In none of these assays did we see a significant interaction”. The “calcium response of parental cells lacking EBI2” value in experiment [7] was “did not respond”. Besides, the “chemoattraction of EBV-infected B cells” value in [8] is listed as “can potently attract”. In addition, the “chemoattraction of RS11846 cells” value with RS11846 cells (bell shaped activity curve) is on record as “can potently attract”. The sensitivity of bioassay result in experiment [9] is recorded as “subnanomolar sensitivity”. For the same molecule, the concentration giving a half-maximal response (EC50) at EBI2 [3] was 2 ± 2 nM. Moreover, the “migration of BMDC from wild type and Ebi2(−/−) animals” value in experiment [10] was “only wild type cells migrate”.
As to `[3H]C1(O)C=C2CC(O)CCC2(C)C2CCC3(C)C(C(C)CCCC(C)(C)O)CCC3C21` (stereo not drawn) [[^3H]-7β, 25-OHC], the “specific binding of radioligand to EBI2 membranes” value at EBI2 [2] (EBI2 membranes) is on record as “no specific binding”.

The record behind these values is PMC4297623 (Nature, 2011).
